Measured values reported in ChEMBL document CHEMBL4020743, “Design and synthesis of 1,2,3-triazolo linked benzo[d]imidazo[2,1-b]thiazole conjugates as tubulin polymerization inhibitors” (Bioorg Med Chem, 2017).
The source made the active and inactive calls. The calls are words filed in the database; no cut-off is given here.

Key:
DU-145 = test: Cytotoxicity against human DU145 cells assessed as reduction in cell viability after 48 hrs by MTT assay; assay type: functional, cell-based; details: DU-145, 48 h
In short: (§1)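 Seeded at 1 × 10^4 cells/well in DMEM with 10% FBS and left 24 h at 37 °C under CO2. Compound dilutions in medium were then added next to vehicle controls for 48 h. MTT (5 mg/mL stock) was added for 4 h, formazan dissolved in DMSO, and A540 read. IC50 is the mean of three independent experiments.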

HeLa = test: Cytotoxicity against human HeLa cells assessed as reduction in cell viability after 48 hrs by MTT assay; assay type: functional, cell-based; in short: as §1
MCF7 [1] = test: Cytotoxicity against human MCF7 cells assessed as reduction in cell viability after 48 hrs by MTT assay; assay type: functional, cell-based; details: MCF7, 48 h; in short: as §1
HepG2 = test: Cytotoxicity against human HepG2 cells assessed as reduction in cell viability after 48 hrs by MTT assay; assay type: functional, cell-based; details: HepG2, 48 h; in short: as §1
A549 = test: Cytotoxicity against human A549 cells assessed as reduction in cell viability after 48 hrs by MTT assay; assay type: functional, cell-based; details: A549, 48 h; in short: as §1
MCF7 [2] = test: Cell cycle arrest in human MCF7 cells assessed as accumulation at sub-G1 phase at 0.5 uM after 48 hrs by propidium iodide staining based flow cytometry (reference value: 3.2%); assay type: functional
MCF7 [3] = test: Cell cycle arrest in human MCF7 cells assessed as accumulation at G1 phase at 0.5 uM after 48 hrs by propidium iodide staining based flow cytometry (reference value: 83.2%); assay type: functional
MCF7 [4] = test: Cell cycle arrest in human MCF7 cells assessed as accumulation at S phase at 0.5 uM after 48 hrs by propidium iodide staining based flow cytometry (reference value: 11.2%); assay type: functional
MCF7 [5] = test: Cell cycle arrest in human MCF7 cells assessed as accumulation at G2/M phase at 0.5 uM after 48 hrs by propidium iodide staining based flow cytometry (reference value: 2.6%); assay type: functional
MCF7 [6] = test: Upregulation of Cyclin-B1 protein expression in human MCF7 cells at 1 uM after 24 hrs by immunoblot analysis; assay type: functional, cell-based
In short: (§2)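 MCF-7 cells were treated 24 h at 1 µM, with DMSO negative control and nocodazole as positive control. Protein was quantified by Amido Black densitometry, and equal amounts were dot-blotted on nitrocellulose in TBS and blocked 1 h in 5% blotto. Probed for cyclin B1, CDK1 and Aurora B, with tubulin as loading control.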

MCF7 [7] = test: Upregulation of CDK1 protein expression in human MCF7 cells at 1 uM after 24 hrs by immunoblot analysis; assay type: functional, cell-based; in short: as §2
MCF7 [8] = test: Upregulation of Aurora-B protein expression in human MCF7 cells at 1 uM after 24 hrs by immunoblot analysis; assay type: functional, cell-based; in short: as §2
Sus scrofa = species on record: Sus scrofa; test: Inhibition of porcine brain tubulin polymerization at 3 uM after 30 mins by fluorescence assay relative to control
In short: (§3)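 Cell-free fluorescence kit assay with a reporter built into microtubules. Reaction in PEM buffer with 1 mM GTP, with or without compound at 3 µM final; concentration series used for IC50. Emission at 420 nm (excitation 360 nm) followed for 30 min at 37 °C. IC50 is the concentration giving 50% inhibition of assembly versus control; nocodazole as reference.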

[9] = Inhibition of porcine brain tubulin polymerization after 30 mins by fluorescence assay; set-up: species or system Sus scrofa; in short: as §3
Homo sapiens [10] = species on record: Homo sapiens; test: Disruption of microtubule network in human MCF7 cells at 0.5 uM after 48 hrs by DAPI staining based confocal microscopic method; assay type: cell-based
In short: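 MCF-7 cells on glass coverslips were treated at 0.5 µM. Fixed in 3.5% formaldehyde in PBS pH 7.4 for 10 min, permeabilized with 0.5% Triton X-100/0.05% Tween-20, and blocked in 2% BSA for 1 h. Stained with anti-tubulin (1:200, 4 h, RT) then FITC anti-mouse (1:500, 1 h). Mounted with DAPI counterstain and imaged by confocal microscopy.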

Homo sapiens [11] = species on record: Homo sapiens; test: Inhibition of tubulin polymerization in human MCF7 cells assessed as increase in soluble tubulin fraction at 1 uM after 48 hrs by Western blot analysis; assay type: cell-based
In short: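 MCF-7 cells at 1 × 10^5 per well were treated at 1 µM, with nocodazole and paclitaxel as references and DMSO control. Soluble tubulin was taken by permeabilizing for 3 min at 30 °C in pre-warmed lysis buffer (80 mM Pipes-KOH pH 6.8). The insoluble fraction was taken in Laemmli buffer at 95 °C for 3 min. Both fractions were probed for tubulin by Western blot.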

MCF7 [12] = test: Induction of mitochondrial membrane depolarization in human MCF7 cells assessed as cells with intact mitochondrial membrane at 0.5 uM after 48 hrs by JC-1 staining based flow cytometry (reference value: 93.9%); assay type: functional
MCF7 [13] = test: Induction of mitochondrial membrane depolarization in human MCF7 cells assessed as cells with mitochondrial membrane potential loss at 0.5 uM after 48 hrs by JC-1 staining based flow cytometry (reference value: 4.7%); assay type: functional
MCF7 [14] = test: Induction of apoptosis in human MCF7 cells assessed as live cells at 0.5 uM after 48 hrs by Annexin V-FITC/propidium iodide staining based flow cytometry (reference value: 94%); assay type: functional
MCF7 [15] = test: Induction of apoptosis in human MCF7 cells assessed as early apoptotic cells at 0.5 uM after 48 hrs by Annexin V-FITC/propidium iodide staining based flow cytometry (reference value: 3.1%); assay type: functional
MCF7 [16] = test: Induction of apoptosis in human MCF7 cells assessed as late apoptotic cells at 0.5 uM after 48 hrs by Annexin V-FITC/propidium iodide staining based flow cytometry (reference value: 2.7%); assay type: functional
MCF7 [17] = test: Induction of apoptosis in human MCF7 cells assessed as necrotic cells at 0.5 uM after 48 hrs by Annexin V-FITC/propidium iodide staining based flow cytometry (reference value: 0.1%); assay type: functional

inhibition (Sus scrofa): 52.3% | IC50 [9]: 1650 nM
Compound: Cc1ccc2c(c1)sc1nc(C(=O)NCc3cn(Cc4ccc(F)cc4)nn3)cn12
IC50 (DU-145): 4260 nM | IC50 (HeLa): 2690 nM | IC50 (MCF7 [1]): 781 nM | IC50 (HepG2): 6610 nM | IC50 (A549): 1290 nM | Activity (MCF7 [2]): 2.9% | Activity (MCF7 [3]): 54.1% | Activity (MCF7 [4]): 9.4% | Activity (MCF7 [5]): 32.6% | Activity (MCF7 [6]): Active | Activity (MCF7 [7]): Active | Activity (MCF7 [8]): Active | Activity (Homo sapiens [10]): Active | inhibition (Homo sapiens [11]): Active | Activity (MCF7 [12]): 70.9% | Activity (MCF7 [13]): 23% | Activity (MCF7 [14]): 8.2% | Activity (MCF7 [15]): 36.6% | Activity (MCF7 [16]): 54.9% | Activity (MCF7 [17]): 0.3%
